These results are taken from ChEMBL document CHEMBL1165965, “Synthesis and structure-activity relationships of 1,2,3,4-tetrahydropyrido[2,3-b]pyrazines as potent and selective inhibitors of the anaplastic lymphoma kinase” (Bioorg Med Chem, 2010).

Bounds are passed on as bounds.

Assay [1] concerns the target Serine/threonine-protein kinase OSR1 (Homo sapiens) (UniProt O95747). The experiment in a line: Inhibition of OSR1 at 1 uM.
Assay [2] concerns the target Serine/threonine-protein kinase PAK 2 (Homo sapiens) (UniProt Q13177). The experiment in a line: Inhibition of PAK2 at 1 uM.
Assay [3] addresses Phosphorylase b kinase gamma catalytic chain, skeletal muscle/heart isoform (Homo sapiens) (UniProt Q16816). The experiment in a line: Inhibition of PHKG1 at 1 uM.
Assay [4] deals with Serine/threonine-protein kinase pim-2 (Homo sapiens) (UniProt Q9P1W9). The experiment in a line: Inhibition of PIM2 at 1 uM.
Assay [5] has as its system Proto-oncogene tyrosine-protein kinase receptor Ret (Homo sapiens), P07949 [V804L]. The experiment in a line: Inhibition of RET V804L mutant at 1 uM.
In assay [6] the target is T1, Mitogen-activated protein kinase kinase kinase 5 (Homo sapiens) (UniProt Q99683).
T1 sequence (whole entry): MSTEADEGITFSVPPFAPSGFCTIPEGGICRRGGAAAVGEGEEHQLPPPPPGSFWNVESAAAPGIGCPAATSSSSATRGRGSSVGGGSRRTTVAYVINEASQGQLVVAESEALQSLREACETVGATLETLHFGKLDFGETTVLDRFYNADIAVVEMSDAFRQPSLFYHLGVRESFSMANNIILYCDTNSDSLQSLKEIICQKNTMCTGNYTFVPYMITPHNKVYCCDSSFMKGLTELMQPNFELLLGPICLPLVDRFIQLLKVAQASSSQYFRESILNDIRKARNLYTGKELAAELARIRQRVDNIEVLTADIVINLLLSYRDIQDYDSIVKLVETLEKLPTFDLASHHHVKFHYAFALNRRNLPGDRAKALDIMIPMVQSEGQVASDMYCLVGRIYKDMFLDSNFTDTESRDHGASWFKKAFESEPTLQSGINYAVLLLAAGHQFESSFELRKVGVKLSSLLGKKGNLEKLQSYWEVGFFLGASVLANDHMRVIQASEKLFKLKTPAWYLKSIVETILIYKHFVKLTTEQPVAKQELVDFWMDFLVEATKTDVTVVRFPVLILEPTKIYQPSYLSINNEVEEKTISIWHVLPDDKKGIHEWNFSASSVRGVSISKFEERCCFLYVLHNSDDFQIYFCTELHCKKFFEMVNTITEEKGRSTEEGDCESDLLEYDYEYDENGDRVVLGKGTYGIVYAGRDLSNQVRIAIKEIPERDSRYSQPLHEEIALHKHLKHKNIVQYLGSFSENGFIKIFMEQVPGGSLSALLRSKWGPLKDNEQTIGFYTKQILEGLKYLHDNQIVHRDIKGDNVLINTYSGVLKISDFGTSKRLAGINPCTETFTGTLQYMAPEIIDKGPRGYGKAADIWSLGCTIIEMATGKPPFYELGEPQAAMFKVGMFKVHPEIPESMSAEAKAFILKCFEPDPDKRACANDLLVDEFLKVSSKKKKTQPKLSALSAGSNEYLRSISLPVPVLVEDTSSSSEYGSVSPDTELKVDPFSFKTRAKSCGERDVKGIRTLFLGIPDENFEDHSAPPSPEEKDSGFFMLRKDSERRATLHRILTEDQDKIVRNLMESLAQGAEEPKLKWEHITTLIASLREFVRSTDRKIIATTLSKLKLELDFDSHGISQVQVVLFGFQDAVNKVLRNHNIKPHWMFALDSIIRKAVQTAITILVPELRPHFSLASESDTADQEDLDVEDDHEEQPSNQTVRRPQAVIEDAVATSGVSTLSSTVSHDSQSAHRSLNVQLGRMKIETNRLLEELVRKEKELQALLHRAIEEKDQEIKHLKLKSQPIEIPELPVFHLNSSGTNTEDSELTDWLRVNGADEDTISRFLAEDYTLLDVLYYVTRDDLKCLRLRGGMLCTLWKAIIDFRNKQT
The experiment in a line: Inhibition of ASK1 at 1 uM. The procedure, abridged:
(§1)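 Ambit KINOMEscan screen at a single concentration across a 250–400 kinase panel, recorded as percent inhibition. Selectivity was expressed as S(90), the fraction of kinases inhibited >90%.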

Assay [7] addresses Tyrosine-protein kinase BTK (Homo sapiens) (UniProt Q06187). The experiment in a line: Inhibition of BTK at 1 uM. The procedure, abridged: as §1
Assay [8] deals with Epidermal growth factor receptor (Homo sapiens) (UniProt P04626+P00533+Q15303+P21860). The experiment in a line: Inhibition of EGFR L747-S752del, P753S mutant at 1 uM. In kind it is protein assay. The method, boiled down:
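Single-concentration screen using Ambit Bioscience KINOMEscan technology across a panel of 250–400 kinases. Per-kinase inhibition from this screen was summarized as S(90), the fraction of kinases inhibited by more than 90%.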

In assay [9] the test system is T2, Receptor-type tyrosine-protein kinase FLT3 (Homo sapiens), P36888 [N841I].
T2 sequence (whole entry): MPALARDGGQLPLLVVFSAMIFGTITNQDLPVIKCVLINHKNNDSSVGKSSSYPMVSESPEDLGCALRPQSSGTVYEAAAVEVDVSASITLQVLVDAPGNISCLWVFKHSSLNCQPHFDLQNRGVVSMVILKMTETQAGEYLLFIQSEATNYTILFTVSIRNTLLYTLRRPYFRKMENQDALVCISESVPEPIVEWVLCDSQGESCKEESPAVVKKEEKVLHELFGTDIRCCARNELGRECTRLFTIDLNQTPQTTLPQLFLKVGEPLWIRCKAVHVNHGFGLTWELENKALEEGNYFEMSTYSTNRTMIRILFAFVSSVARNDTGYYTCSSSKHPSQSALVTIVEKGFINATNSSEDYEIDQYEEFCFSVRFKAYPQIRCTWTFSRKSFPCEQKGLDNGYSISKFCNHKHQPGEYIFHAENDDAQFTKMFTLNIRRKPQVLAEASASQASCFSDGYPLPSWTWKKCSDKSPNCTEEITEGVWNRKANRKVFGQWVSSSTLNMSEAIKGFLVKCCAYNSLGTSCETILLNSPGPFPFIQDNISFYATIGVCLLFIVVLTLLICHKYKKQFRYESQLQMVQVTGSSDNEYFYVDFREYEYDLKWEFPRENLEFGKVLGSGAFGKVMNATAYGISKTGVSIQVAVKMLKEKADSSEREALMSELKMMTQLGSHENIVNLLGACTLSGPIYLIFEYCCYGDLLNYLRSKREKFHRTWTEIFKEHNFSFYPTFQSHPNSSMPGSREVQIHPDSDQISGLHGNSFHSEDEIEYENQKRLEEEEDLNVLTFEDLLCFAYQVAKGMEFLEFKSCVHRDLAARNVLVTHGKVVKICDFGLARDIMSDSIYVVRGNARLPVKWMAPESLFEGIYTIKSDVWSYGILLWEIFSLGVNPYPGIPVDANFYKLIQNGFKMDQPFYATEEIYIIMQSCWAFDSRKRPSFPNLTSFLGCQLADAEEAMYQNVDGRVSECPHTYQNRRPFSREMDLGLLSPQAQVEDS
The experiment in a line: Inhibition of FLT3 N841I mutant at 1 uM. The method, boiled down: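 Single-concentration screen on the Ambit KINOMEscan platform, run against a panel of 250–400 kinases. Per-kinase inhibition was also summarized as S(90), the fraction of kinases inhibited by more than 90%.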

Chain of Serine/threonine-protein kinase pim-2 (Homo sapiens) (Q9P1W9 whole entry, looked up): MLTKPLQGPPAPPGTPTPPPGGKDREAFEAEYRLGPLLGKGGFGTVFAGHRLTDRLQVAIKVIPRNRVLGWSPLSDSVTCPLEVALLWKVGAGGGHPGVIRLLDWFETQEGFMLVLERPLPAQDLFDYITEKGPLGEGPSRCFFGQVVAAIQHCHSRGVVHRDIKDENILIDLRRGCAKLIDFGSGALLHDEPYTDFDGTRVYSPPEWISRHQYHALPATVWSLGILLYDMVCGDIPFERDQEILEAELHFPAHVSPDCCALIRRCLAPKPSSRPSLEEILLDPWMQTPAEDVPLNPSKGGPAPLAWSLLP
Chain of Serine/threonine-protein kinase PAK 2 (Homo sapiens) (Q13177 whole entry, canonical isoform): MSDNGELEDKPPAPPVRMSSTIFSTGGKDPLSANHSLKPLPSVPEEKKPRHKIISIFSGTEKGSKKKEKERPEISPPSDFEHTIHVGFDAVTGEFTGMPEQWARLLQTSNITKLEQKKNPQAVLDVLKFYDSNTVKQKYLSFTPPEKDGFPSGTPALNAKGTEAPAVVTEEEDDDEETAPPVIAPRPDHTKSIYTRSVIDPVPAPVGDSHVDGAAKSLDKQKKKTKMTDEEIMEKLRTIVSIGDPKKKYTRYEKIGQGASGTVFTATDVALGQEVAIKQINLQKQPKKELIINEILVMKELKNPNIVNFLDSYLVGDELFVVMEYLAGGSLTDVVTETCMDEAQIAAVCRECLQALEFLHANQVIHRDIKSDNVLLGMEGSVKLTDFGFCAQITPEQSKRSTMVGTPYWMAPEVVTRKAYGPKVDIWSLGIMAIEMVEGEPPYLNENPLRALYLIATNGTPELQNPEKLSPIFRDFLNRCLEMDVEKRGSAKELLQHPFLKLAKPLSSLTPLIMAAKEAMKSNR
Chain of Proto-oncogene tyrosine-protein kinase receptor Ret (Homo sapiens), P07949 [V804L] (P07949 whole entry V804L): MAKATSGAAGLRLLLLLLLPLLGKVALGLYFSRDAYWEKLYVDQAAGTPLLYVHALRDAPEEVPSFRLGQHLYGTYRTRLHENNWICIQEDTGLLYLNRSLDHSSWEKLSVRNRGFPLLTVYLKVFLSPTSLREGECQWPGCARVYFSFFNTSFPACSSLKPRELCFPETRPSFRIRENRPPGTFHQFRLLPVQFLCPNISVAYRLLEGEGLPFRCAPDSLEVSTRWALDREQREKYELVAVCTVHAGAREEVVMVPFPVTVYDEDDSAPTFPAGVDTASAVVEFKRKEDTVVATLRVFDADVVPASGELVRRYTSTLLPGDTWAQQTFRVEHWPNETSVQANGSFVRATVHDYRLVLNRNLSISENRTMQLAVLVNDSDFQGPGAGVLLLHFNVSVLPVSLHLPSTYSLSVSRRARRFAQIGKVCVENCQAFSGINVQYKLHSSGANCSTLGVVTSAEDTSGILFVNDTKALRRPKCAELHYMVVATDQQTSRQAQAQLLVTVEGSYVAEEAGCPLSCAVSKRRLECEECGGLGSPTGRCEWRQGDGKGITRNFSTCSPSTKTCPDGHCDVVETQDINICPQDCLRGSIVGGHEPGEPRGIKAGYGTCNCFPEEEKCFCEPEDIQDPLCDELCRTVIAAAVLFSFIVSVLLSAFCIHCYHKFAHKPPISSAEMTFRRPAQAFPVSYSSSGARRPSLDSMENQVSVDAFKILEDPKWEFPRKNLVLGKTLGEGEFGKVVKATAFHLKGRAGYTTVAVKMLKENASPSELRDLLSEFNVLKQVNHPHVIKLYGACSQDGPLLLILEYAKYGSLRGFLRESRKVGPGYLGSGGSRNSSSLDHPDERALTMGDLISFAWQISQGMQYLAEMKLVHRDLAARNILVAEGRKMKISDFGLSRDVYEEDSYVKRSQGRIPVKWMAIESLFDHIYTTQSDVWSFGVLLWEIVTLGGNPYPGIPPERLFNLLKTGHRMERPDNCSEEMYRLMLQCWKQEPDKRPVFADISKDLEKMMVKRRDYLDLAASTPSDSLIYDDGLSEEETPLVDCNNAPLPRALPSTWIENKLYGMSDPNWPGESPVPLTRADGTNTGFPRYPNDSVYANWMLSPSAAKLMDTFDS
Chain of Tyrosine-protein kinase BTK (Homo sapiens) (Q06187 whole entry): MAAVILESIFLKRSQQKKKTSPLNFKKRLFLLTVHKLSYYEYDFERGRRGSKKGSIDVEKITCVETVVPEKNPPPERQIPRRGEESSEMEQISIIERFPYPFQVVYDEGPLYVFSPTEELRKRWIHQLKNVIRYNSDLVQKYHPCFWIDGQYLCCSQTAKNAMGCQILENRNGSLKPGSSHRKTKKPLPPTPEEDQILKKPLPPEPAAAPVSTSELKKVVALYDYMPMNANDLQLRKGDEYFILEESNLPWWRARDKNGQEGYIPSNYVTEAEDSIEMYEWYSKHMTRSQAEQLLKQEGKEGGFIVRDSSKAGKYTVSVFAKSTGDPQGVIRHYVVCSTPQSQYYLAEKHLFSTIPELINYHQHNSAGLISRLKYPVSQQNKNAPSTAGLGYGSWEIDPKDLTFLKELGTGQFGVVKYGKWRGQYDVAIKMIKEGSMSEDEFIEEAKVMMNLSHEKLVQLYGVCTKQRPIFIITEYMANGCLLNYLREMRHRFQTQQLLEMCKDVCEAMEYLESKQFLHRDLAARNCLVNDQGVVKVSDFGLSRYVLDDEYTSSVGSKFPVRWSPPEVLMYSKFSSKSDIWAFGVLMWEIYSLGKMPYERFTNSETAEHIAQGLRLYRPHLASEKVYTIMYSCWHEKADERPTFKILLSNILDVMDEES
Chain of Serine/threonine-protein kinase OSR1 (Homo sapiens) (O95747 2-527 limits assumed): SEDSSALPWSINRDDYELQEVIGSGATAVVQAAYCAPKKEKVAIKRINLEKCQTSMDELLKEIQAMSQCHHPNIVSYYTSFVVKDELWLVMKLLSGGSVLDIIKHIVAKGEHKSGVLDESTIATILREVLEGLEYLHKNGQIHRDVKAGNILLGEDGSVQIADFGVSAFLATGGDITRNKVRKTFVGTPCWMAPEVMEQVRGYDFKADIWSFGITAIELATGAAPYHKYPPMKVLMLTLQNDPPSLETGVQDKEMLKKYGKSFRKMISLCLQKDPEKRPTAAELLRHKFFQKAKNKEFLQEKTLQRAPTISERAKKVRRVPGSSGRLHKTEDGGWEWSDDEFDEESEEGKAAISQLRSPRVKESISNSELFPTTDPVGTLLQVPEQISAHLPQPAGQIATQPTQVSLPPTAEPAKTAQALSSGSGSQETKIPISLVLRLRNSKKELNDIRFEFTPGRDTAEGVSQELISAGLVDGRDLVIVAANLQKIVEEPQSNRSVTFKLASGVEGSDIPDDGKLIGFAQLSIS
Chain of Phosphorylase b kinase gamma catalytic chain, skeletal muscle/heart isoform (Homo sapiens) (Q16816 whole entry, looked up, canonical isoform): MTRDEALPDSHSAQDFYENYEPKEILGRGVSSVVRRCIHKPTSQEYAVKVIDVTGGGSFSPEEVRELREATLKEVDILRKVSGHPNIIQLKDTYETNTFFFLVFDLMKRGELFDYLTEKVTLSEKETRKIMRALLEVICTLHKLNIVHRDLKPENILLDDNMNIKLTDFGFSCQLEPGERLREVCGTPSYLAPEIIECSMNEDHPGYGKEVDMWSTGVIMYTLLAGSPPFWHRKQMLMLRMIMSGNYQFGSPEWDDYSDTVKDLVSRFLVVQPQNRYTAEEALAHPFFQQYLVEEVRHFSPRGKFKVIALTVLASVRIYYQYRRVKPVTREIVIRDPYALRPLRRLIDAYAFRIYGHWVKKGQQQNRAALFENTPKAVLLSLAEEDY

In the case of `FC(F)(F)c1ccc(Cl)cc1CN1CCNc2ncc(-c3ccnc(N4CCNCC4)c3)cc21`, the inhibition – broadly, the change of the read-out against control, counted positive when it falls – in assay [1] is below 50%; in assay [2] it was below 50%; in assay [3], below 50%; in assay [4], below 50%; in assay [5] it was 89%; in assay [6], below 50%. Further, the inhibition is below 50% in [7], below 50% in [8] and 100% in assay [9].

`CN1CCN(c2ccc(-c3cnc4c(c3)N(Cc3cc(Cl)ccc3Cl)CCN4)cn2)CC1`: the inhibition in [1], in assay [2], in assay [3], in [4], in assay [5] and in assay [6] was below 50% each time. Besides, the inhibition in assay [7] is below 50%; in assay [8], below 50%; in [9], 93%.

On to `COC1CCN(C(=O)c2ccc(-c3cnc4c(c3)N(Cc3cc(Cl)ccc3C(F)(F)F)CCN4)cc2)CC1`, for which the inhibition in assay [2], in assay [3], in assay [4], in [6], in assay [7] and in assay [8] was below 50% in each case. Also, in assay [9], the inhibition was below 50%.

Consider `O=C(c1ccc(-c2cnc3c(c2)N(Cc2cc(Cl)ccc2C(F)(F)F)CCN3)cc1)N1CCCCC1`, for which the inhibition in assay [2], in [3], in assay [4], in [6], in assay [7] and in [8] was below 50% throughout. The compound also returned an inhibition in [9] below 50%.

On to `O=C(O)c1ccc(-c2cnc3c(c2)N(Cc2cc(Cl)ccc2C(F)(F)F)CCN3)cc1`, for which the inhibition in [2], in assay [3], in assay [4], in assay [6], in assay [7] and in assay [8] was below 50% each time. Moreover, the inhibition in [9] was below 50%.

With `CN1CCN(c2ccc(-c3cnc4c(c3)N(Cc3cc(F)ccc3F)CCN4)cn2)CC1`, the inhibition in [1], in assay [2], in assay [3], in [4], in [5] and in assay [6] was below 50% in each case. Also, the figures for the inhibition in assay [7], in [8] and in [9] were below 50%, below 50% and 84.6%, respectively.

Take `O=C(c1ccc(-c2cnc3c(c2)N(Cc2cc(Cl)ccc2C(F)(F)F)CCN3)cc1)N1CCC(N2CCCC2)CC1`: the inhibition in [2], in [3], in [4], in assay [6], in assay [7] and in [8] was below 50% each time. In addition, in assay [9], the inhibition amounted to 96.1%.

For `CN1CCN(c2ccc(-c3cnc4c(c3)N(Cc3c(F)ccc(F)c3Cl)CCN4)cn2)CC1`, the inhibition in assay [1], in assay [2], in assay [3], in assay [4], in assay [5] and in assay [6] was below 50% each time. Also, the results for the inhibition in [7], in [8] and in [9] were below 50%, below 50% and 83%, respectively.

As for `CC(=O)N1CCN(c2cc(-c3cnc4c(c3)N(Cc3cc(Cl)ccc3C(F)(F)F)CCN4)ccn2)CC1`, the inhibition in assay [1], in assay [2], in assay [3], in assay [4], in assay [5] and in [6] was below 50% throughout. For the same compound, the values for the inhibition in assay [7], in [8] and in [9] were below 50%, below 50% and 92%, respectively.

For the compound `CN1CCN(c2ccc(-c3cnc4c(c3)N(Cc3cc(Cl)ccc3C(F)(F)F)CCN4)cn2)CC1`, the inhibition in assay [1], in assay [2], in assay [3], in assay [4], in [5] and in assay [6] was below 50% in each case. Further, the inhibition in [7], in assay [8] and in assay [9] was below 50% each time.
